Laboratory results: ChEMBL document CHEMBL3576847, “Discovery of 1-(3,3-dimethylbutyl)-3-(2-fluoro-4-methyl-5-(7-methyl-2-(methylamino)pyrido[2,3-d]pyrimidin-6-yl)phenyl)urea (LY3009120) as a pan-RAF inhibitor with minimal paradoxical activation and activity against BRAF or RAS mutant tumor cells” (J Med Chem, 2015)
Values after ≈ are worked out from the molar mass of the structure shown. Active and inactive are the calls of the source. No cut-off for these calls is given here.

How the values were obtained:
[1] = molecular target: T1, Serine/threonine-protein kinase B-raf (Homo sapiens, UniProt P15056, V600E); assay: Inhibition of BRAF V600E mutant in human A375 cells assessed as inhibition of ERK phosphorylation measured after 72 hrs by ELISA assay; format: cell-based, A-375
T1 sequence (P15056 2-766 V600E limits assumed): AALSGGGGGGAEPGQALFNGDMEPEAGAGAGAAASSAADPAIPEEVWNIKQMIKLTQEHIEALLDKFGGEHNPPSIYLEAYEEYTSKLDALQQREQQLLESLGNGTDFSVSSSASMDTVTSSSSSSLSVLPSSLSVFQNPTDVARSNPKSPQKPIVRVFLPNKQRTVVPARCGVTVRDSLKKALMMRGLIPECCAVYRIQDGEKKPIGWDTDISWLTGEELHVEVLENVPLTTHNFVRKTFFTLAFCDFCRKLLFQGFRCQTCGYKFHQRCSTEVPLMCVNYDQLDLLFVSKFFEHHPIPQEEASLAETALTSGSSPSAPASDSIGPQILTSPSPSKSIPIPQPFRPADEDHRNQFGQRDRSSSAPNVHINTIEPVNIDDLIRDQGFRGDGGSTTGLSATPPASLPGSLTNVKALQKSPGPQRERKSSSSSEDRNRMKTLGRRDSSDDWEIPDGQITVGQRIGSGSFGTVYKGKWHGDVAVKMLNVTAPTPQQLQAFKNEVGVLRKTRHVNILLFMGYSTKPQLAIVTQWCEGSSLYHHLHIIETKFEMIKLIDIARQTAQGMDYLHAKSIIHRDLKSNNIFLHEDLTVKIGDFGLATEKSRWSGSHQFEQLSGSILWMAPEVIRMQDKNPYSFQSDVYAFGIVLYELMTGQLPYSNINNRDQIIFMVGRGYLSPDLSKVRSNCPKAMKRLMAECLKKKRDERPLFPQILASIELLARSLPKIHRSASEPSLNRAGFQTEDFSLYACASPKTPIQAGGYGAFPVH

GTPase KRas = GTPase KRas (Homo sapiens, UniProt P01116, G13D); assay: Inhibition of KRAS G13D mutant in human HCT116 cells assessed as inhibition of ERK phosphorylation by ELISA; format: cell-based, HCT-116
Chain of GTPase KRas (P01116 whole entry G13D): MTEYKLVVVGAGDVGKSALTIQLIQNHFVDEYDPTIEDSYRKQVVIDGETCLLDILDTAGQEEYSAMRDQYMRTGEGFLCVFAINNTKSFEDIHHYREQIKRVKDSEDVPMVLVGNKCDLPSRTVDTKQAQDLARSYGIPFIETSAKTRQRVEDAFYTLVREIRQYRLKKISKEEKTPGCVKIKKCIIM
Procedure, shortened: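 HCT116 cells (KRAS G13D, BRAF WT; RAF signalling via CRAF) were treated with compound, and the change in cellular phospho-ERK was measured. IC50 was taken as the concentration inhibiting phospho-ERK.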

[2] = molecular target: Dual specificity mitogen-activated protein kinase kinase; MEK1/2 (Homo sapiens, UniProt P36507+Q02750); assay: Inhibition of MEK (unknown origin)
HCT-116 [3] = assay: cells; conditions: Homo sapiens, HCT-116, 67 h
[4] = molecular target: Serine/threonine-protein kinase B-raf (Homo sapiens, UniProt P15056); assay: Inhibition of wild type BRAF (unknown origin) assessed as ADP formation measured for 5 hrs by pyruvate kinase/lactate dehydrogenase coupled assay in presence of ATP, MEK1, NADH
Chain of Serine/threonine-protein kinase B-raf (Homo sapiens, UniProt P15056) (P15056 whole entry): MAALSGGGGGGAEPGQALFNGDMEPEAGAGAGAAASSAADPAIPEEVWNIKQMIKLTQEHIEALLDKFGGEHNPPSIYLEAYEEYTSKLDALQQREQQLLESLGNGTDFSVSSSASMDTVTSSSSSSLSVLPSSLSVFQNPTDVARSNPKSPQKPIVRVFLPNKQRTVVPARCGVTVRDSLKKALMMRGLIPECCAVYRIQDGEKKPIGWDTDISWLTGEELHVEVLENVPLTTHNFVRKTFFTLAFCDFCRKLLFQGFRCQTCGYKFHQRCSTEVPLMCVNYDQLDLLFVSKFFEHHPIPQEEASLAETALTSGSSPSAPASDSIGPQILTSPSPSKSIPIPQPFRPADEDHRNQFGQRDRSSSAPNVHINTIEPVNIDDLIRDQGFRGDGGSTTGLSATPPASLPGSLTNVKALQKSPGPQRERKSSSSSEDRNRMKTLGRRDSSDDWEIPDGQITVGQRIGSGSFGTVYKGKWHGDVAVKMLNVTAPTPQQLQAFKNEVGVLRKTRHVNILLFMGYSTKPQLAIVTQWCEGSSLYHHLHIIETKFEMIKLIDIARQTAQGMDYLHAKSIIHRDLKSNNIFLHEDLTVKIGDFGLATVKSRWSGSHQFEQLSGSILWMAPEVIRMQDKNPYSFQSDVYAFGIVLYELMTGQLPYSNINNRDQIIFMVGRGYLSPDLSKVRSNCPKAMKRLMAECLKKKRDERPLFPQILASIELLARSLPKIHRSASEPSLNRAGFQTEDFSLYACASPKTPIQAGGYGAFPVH

A-375 [5] = assay: cells; conditions: Homo sapiens, A-375, 72 h
[6] = molecular target: Vascular endothelial growth factor receptor 2 (Homo sapiens, UniProt P35968); assay: Inhibition of KDR (unknown origin)
Chain of Vascular endothelial growth factor receptor 2 (P35968 whole entry): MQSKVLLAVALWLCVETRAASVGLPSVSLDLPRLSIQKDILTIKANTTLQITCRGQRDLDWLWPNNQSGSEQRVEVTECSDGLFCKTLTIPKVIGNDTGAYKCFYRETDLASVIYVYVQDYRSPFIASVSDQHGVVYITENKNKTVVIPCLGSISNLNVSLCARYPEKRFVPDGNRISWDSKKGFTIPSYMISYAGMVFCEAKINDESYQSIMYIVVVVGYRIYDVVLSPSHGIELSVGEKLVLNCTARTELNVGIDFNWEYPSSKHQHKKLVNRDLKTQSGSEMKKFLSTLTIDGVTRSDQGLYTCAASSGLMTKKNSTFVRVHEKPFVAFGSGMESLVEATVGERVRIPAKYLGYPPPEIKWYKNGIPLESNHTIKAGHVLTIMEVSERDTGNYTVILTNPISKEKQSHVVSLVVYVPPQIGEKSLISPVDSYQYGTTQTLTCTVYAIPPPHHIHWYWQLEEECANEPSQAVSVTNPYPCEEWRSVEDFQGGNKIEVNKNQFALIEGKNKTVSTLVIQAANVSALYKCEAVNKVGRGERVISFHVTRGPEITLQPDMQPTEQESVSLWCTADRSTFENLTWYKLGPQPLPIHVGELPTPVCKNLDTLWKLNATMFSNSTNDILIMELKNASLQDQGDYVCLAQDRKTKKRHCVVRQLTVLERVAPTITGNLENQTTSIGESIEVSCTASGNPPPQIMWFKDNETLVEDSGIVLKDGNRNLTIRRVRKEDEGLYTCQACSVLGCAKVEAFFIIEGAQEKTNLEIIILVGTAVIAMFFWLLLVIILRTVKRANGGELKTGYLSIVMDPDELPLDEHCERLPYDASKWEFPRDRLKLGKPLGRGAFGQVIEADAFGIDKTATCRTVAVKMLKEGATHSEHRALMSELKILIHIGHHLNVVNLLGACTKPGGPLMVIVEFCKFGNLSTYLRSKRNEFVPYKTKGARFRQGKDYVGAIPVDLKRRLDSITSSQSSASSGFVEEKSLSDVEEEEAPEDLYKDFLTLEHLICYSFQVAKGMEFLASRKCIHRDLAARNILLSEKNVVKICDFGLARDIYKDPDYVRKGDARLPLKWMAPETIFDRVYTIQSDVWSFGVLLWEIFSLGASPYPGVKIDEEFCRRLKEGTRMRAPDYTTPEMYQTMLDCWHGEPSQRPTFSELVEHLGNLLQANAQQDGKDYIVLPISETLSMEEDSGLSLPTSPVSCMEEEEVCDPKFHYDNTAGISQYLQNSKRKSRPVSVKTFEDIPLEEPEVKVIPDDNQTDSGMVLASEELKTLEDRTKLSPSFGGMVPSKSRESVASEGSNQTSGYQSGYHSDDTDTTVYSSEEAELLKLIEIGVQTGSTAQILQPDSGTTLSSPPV

[7] = molecular target: RAF proto-oncogene serine/threonine-protein kinase (Homo sapiens, UniProt P04049); assay: Inhibition of wild type CRAF (unknown origin) assessed as ADP formation measured for 5 hrs by pyruvate kinase/lactate dehydrogenase coupled assay in presence of ATP, MEK1, PEP, NADH
Chain of RAF proto-oncogene serine/threonine-protein kinase (P04049 whole entry): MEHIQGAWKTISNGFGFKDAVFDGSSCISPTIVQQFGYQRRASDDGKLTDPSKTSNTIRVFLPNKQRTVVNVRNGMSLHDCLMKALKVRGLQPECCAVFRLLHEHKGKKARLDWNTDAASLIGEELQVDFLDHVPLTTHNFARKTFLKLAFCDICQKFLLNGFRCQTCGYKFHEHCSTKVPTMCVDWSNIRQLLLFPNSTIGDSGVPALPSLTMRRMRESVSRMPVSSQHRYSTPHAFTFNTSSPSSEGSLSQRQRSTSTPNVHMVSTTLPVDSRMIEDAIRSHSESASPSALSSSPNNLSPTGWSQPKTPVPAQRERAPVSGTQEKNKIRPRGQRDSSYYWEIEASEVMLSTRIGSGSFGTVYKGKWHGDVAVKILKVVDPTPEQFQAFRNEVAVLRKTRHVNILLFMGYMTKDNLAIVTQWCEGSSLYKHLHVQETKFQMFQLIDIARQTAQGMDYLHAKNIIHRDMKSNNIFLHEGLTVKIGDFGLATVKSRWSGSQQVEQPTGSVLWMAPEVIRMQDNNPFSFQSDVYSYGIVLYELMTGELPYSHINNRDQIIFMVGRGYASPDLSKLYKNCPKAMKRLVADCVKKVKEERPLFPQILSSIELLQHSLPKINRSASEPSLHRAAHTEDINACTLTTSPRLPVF

[8] = molecular target: T1, Serine/threonine-protein kinase B-raf; assay: Inhibition of recombinant BRAF V600E mutant (unknown origin) assessed as ADP formation measured for 5 hrs by pyruvate kinase/lactate dehydrogenase coupled assay in presence of ATP, MEK1, NADH
Mus musculus [9] = assay: In vivo inhibition of BRAF V600E mutant in human A375 cells xenografted in po dosed athymic nu/nu mouse assessed as inhibition of ERK phosphorylation by ELISA; format: functional
Mus musculus [10] = assay: In vivo inhibition of BRAF V600E mutant in human A375 cells xenografted in po dosed athymic nu/nu mouse assessed as inhibition of MEK phosphorylation by ELISA; format: functional, organism-based; conditions: A-375
[11] = Paradoxical activation of RAS/RAF/MEK signaling pathway in human HCT116 cells expressing wild type BRAF assessed as ERK phosphorylation at >100 nM; format: cell-based; conditions: HCT-116
Mus musculus [12] = assay: Toxicity in athymic nu/nu mouse xenografted with human A375 cells expressing BRAF V600E mutant assessed as body weight loss at 20 to 30 mg/kg, po bid administered for 15 days; format: organism-based, A-375; conditions: in vivo, 360 h
Procedure, shortened: (§1)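 Nude mice bearing A375 (BRAF V600E) or HCT116 (KRAS mutant) xenografts given oral b.i.d. doses, 20 and 30 mg/kg (A375) or 40 mg/kg (HCT116), for 15 days; body weight monitored.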

Mus musculus [13] = assay: In vivo inhibition of BRAF V600E mutant in human A375 cells xenografted in po dosed athymic nu/nu mouse assessed as plasma concentration required to inhibit ERK phosphorylation by 80%; format: functional, A-375
Mus musculus [14] = assay: Toxicity in athymic nu/nu mouse xenografted with human HCT116 cells expressing KRAS mutant assessed as body weight loss at 40 mg/kg, po bid administered for 15 days; format: organism-based, HCT-116; conditions: in vivo, 360 h; procedure, shortened: as §1
HCT-116 [15] = assay: Antitumor activity against human HCT116 cells expressing KRAS mutant xenografted in athymic nu/nu mouse at 40 mg/kg, po bid administered for 15 days
A-375 [16] = assay: Antitumor activity against human A375 cells expressing BRAF V600E mutant xenografted in athymic nu/nu mouse assessed as tumor regression at 20 to 30 mg/kg, po bid administered for 15 days; format: functional, organism-based
Procedure, shortened: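 Mice bearing A375 (BRAF V600E) or HCT116 (KRAS mutant) xenografts were dosed orally b.i.d. for 15 days. Doses were 20 and 30 mg/kg for A375 and 40 mg/kg for HCT116. Tumor volume and body weight were monitored.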

[17] = Paradoxical activation of RAS/RAF/MEK signaling pathway in human HCT116 cells expressing wild type BRAF assessed as ERK phosphorylation at <100 nM; format: cell-based; conditions: HCT-116
Mus musculus [18] = assay: In vivo inhibition of BRAF V600E mutant in human A375 cells xenografted in po dosed athymic nu/nu mouse assessed as plasma concentration required to inhibit ERK phosphorylation by 50%; format: functional, A-375
Rattus norvegicus [19] = organism: Rattus norvegicus; assay: Toxicity in rat assessed as inflammation; format: organism-based; conditions: in vivo
Canis familiaris [20] = organism: Canis familiaris; assay: Toxicity in dog assessed as inflammation; format: organism-based, Canis lupus familiaris; conditions: in vivo
[21] = Clearance in po dosed dog administered as suspension; format: ADME, organism-based, Canis lupus familiaris; conditions: in vivo
[22] = Oral bioavailability in rat administered as suspension; format: ADME, organism-based; conditions: in vivo
[23] = Solubility of the compound in simulated fed intestinal fluid; format: ADME
Canis familiaris [24] = organism: Canis familiaris; assay: Toxicity in dog assessed as skeletal muscle degeneration; format: organism-based, Canis lupus familiaris; conditions: in vivo
Rattus norvegicus [25] = organism: Rattus norvegicus; assay: Toxicity in rat assessed as hyperbilirubinemia; format: organism-based; conditions: in vivo
[26] = Oral bioavailability in dog administered as suspension; format: ADME, organism-based, Canis lupus familiaris; conditions: in vivo
Canis familiaris [27] = organism: Canis familiaris; assay: Toxicity in dog assessed as hyperbilirubinemia; format: organism-based, Canis lupus familiaris; conditions: in vivo
Mus musculus [28] = assay: In vivo inhibition of BRAF V600E mutant in human A375 cells xenografted in po dosed athymic nu/nu mouse assessed as inhibition of ERK phosphorylation after 2 hrs by ELISA; format: functional; conditions: A-375, po
Rattus norvegicus [29] = organism: Rattus norvegicus; assay: Toxicity in rat assessed as bone marrow hypocellularity; format: organism-based; conditions: in vivo
[30] = Solubility of the compound in simulated fasted intestinal fluid; format: ADME
Mus musculus [31] = assay: In vivo inhibition of BRAF V600E mutant in human HT-29 cells xenografted in po dosed athymic nu/nu mouse assessed as inhibition of ERK phosphorylation administered as bid for 28 days by Western blot
Canis familiaris [32] = organism: Canis familiaris; assay: Toxicity in dog assessed as bone marrow hypocellularity; format: organism-based, Canis lupus familiaris; conditions: in vivo
[33] = Clearance in po dosed rat administered as suspension; format: ADME, organism-based; conditions: in vivo
Mus musculus [34] = assay: In vivo inhibition of BRAF V600E mutant in human HT-29 cells xenografted in athymic nu/nu mouse assessed as inhibition of ERK phosphorylation at 10 to 20 mg/kg, po bid administered for 28 days by Western blot analysis; format: functional, organism-based
Procedure, shortened: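 HT-29 (BRAF V600E) xenografts in mice, oral dosing for 28 days; after dosing, tumors from individual animals analysed for phospho-ERK by Western blot.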

Mus musculus [35] = assay: Toxicity in athymic nu/nu mouse xenografted with human HT-29 cells assessed as body weight loss at 10 to 20 mg/kg, po bid administered for 28 days; format: organism-based; conditions: in vivo, 672 h
Procedure, shortened: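 HT-29 (BRAF V600E) xenograft mice dosed orally for 28 days; body weight loss monitored.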

Mus musculus [36] = assay: In vivo inhibition of BRAF V600E mutant in human A375 cells xenografted in po dosed athymic nu/nu mouse assessed as plasma concentration required to inhibit ERK phosphorylation by 50% after 2 hrs by ELISA; format: functional, A-375
Rattus norvegicus [37] = organism: Rattus norvegicus; assay: Toxicity in rat assessed as skeletal muscle degeneration; format: organism-based; conditions: in vivo
Mus musculus [38] = assay: In vivo inhibition of BRAF V600E mutant in human A375 cells xenografted in po dosed athymic nu/nu mouse assessed as plasma concentration required to inhibit ERK phosphorylation by 80% after 2 hrs by ELISA; format: functional, A-375

In the case of CNc1cc2nc(C)c(-c3ccc(F)c(NC(=O)NCCC(C)(C)C)c3)cc2cn1, the IC50 [1] is reported as 0.082 µM, the IC50 (GTPase KRas) is reported as 0.046 µM and the IC50 [2] is reported as greater than 20 µM. The IC50 (HCT-116 [3]) was 0.16 µM, the IC50 [4] was 0.0084 µM and the IC50 (A-375 [5]) was 0.04 µM. The IC50 [6] was 0.033 µM, the IC50 [7] was 0.0016 µM and the IC50 [8] was 0.003 µM.

With CNc1cc2nc(C)c(-c3cc(NC(=O)NC[C@@H](O)C(C)(C)C)c(F)cc3C)cc2cn1 the IC50 [1] was 0.022 µM, the inhibition (Mus musculus [9]; A-375) was “Dose-dependent effect” and the ED50 (Mus musculus [9]; A-375, po) was 1.7 mg/kg. For the same compound, the ED80 (Mus musculus [9]; A-375, po) was 5.7 mg/kg, the inhibition (Mus musculus [10]) was “Dose-dependent effect” and the IC50 (GTPase KRas) was 0.16 µM. The Activity [11] was “inactive”, the IC50 [2] was 15 µM and the IC50 (HCT-116 [3]) was 0.174 µM. For the same compound, the Activity (Mus musculus [12]) was “Non-toxic”, the INH (Mus musculus [13]) was 7661 ng/mL and the Activity (Mus musculus [14]) was “Non-toxic”. The Activity (HCT-116 [15]) was “Active”, the IC50 [4] was 0.039 µM and the Activity (A-375 [16]) was “Active”. For the same compound, the Activity [17] was “Active”, the IC50 (A-375 [5]) was 0.01 µM and the IC50 [6] was 0.75 µM. It also gave an IC50 [7] of 0.0072 µM, an IC50 [8] of 0.0077 µM and an Activity (Mus musculus [18]) of 3.1 µM.

For CNc1ncc2cc(-c3cc(NC(=O)NCCC(C)(C)C)c(F)cc3C)cnc2n1, the IC50 [1] was 0.027 µM, the IC50 (GTPase KRas) was 0.016 µM and the IC50 [2] was greater than 20 µM. For the same compound, the IC50 (HCT-116 [3]) was 0.11 µM, the IC50 [4] was 0.0044 µM and the IC50 (A-375 [5]) was 0.018 µM. It also gave an IC50 [6] of 1.9 µM, an IC50 [7] of 0.0012 µM and an IC50 [8] of 0.002 µM.

CCn1c(=O)c(-c2cc(NC(=O)NCCC(C)(C)C)c(F)cc2C)cc2cnc(NC)cc21 showed an IC50 [1] of 0.04 µM, an IC50 (GTPase KRas) of 0.12 µM and an IC50 [2] of 2.5 µM. It also gave an IC50 (HCT-116 [3]) of 0.13 µM, an IC50 [4] of 0.011 µM and an IC50 (A-375 [5]) of 0.034 µM. For the same compound, the IC50 [6] was 0.025 µM, the IC50 [7] was 0.0052 µM and the IC50 [8] was 0.0042 µM.

CNc1ncc2cc(-c3ccc(F)c(NC(=O)NCCC(C)(C)C)c3)c(C)nc2n1 gave an IC50 [1] of 0.11 µM, an IC50 (GTPase KRas) of 0.048 µM and an IC50 [2] greater than 20 µM. The IC50 (HCT-116 [3]) was 0.28 µM, the IC50 [4] was 0.018 µM and the IC50 (A-375 [5]) was 0.026 µM. For the same compound, the IC50 [6] was 0.75 µM, the IC50 [7] was 0.0028 µM and the IC50 [8] was 0.0076 µM.

For CCn1c(=O)c(-c2ccc(F)c(NC(=O)Nc3cc(C(C)(C)C)no3)c2)cc2cnc(NC)cc21, the IC50 [1] was 0.096 µM, the Activity (Rattus norvegicus [19]) was “Toxic” and the Activity (Canis familiaris [20]) was “Toxic”. The CL/F [21] was 14 mL/min/kg, the bioavailability [22] was 28% and the solubility [23] was 310 µg/mL (≈ 648 µM). For the same compound, the IC50 (GTPase KRas) was 0.091 µM, the Activity (Canis familiaris [24]) was “Toxic” and the Activity (Rattus norvegicus [25]) was “Toxic”. The bioavailability [26] was 69%, the Activity (Canis familiaris [27]) was “Toxic” and the IC50 [2] was 4 µM. The ED50 (Mus musculus [28]) was 10.4 mg/kg, the ED80 (Mus musculus [28]) was 20.5 mg/kg and the IC50 (HCT-116 [3]) was 0.16 µM. The Activity (Rattus norvegicus [29]) was “Toxic”, the solubility [30] was 41 µg/mL (≈ 85.7 µM) and the inhibition (Mus musculus [31]) was “Dose-dependent effect”. For the same compound, the Activity (Canis familiaris [32]) was “Toxic”, the CL/F [33] was 13 mL/min/kg and the IC50 [4] was 0.01 µM. For the same compound, the inhibition (Mus musculus [34]) was “Active”, the IC50 (A-375 [5]) was 0.056 µM and the Activity (Mus musculus [35]) was “Non-toxic”. The IC50 [6] was 0.0019 µM, the IC50 [7] was 0.0029 µM and the INH (Mus musculus [36]) was 167 ng/mL. The IC50 [8] was 0.0012 µM, the Activity (Rattus norvegicus [37]) was “Toxic” and the INH (Mus musculus [38]) was 843 ng/mL.
